Test results taken from ChEMBL document CHEMBL4513216, “Probing the Open Global Health Chemical Diversity Library for Multistage-Active Starting Points for Next-Generation Antimalarials” (ACS Infect Dis, 2020).

Test: Toxicity liver stage against HepG2, at 10uM
Type: cell-based
Design: test concentration 10 uM, cell line HepG2-A16-CD81EGFP
Details: human, HepG2-A16-CD81EGFP cells; read-out: INHIBITION
Outline: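 Uninfected HepG2-A16-CD81EGFP cells, 3 × 10^3 per well, 1536-well, plated on prespotted compound at 10 μM final, parasite-free screening media added to match infected plates; puromycin 10 μM positive, DMSO 0.5% negative; run in parallel with 48 h PbLuc assay at 37 °C, 5% CO2; viability by CellTiter-Glo luminescence, normalized to controls.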

| SMILES | cytotoxicity at 10 µM [%] |
| --- | --- |
| O=C(CNC(=O)c1ccccc1F)NCc1ccccn1 | -0.575 |
| O=C(NC[C@H]1OC[C@@H](NCc2ccc(F)cc2)[C@@H]1O)N1CCOCC1 | 1.17 |
| COC(=O)[C@@H]1Cc2ncn(C)c2CN1S(=O)(=O)Cc1ccccc1 | -0.861 |
| Cn1nc(-c2ccccc2)cc1[C@H]1CN2CC[C@H]1C[C@@H]2CNS(C)(=O)=O | 1.82 |
| O=C(Nc1ccccc1)[C@H]1O[C@H](CCN2CCCCC2)CC[C@@H]1O | -1.36 |
| Cc1nc(C)c(CC(=O)NCc2ccc(F)cc2)s1 | 8.05 |
| CC(C)C(=O)N1CCC2(CC1)NC(=O)[C@H]1CN(C(=O)N(C)C)C[C@H]12 | 3.03 |
| CN(C)C(=O)N1CC2(CCOCC2)c2cc(NS(=O)(=O)C3CC3)ccc21 | -7.15 |
| COCCN1CCc2ncc(CN(C)C)n2CC1 | -0.0807 |
| Cc1ccsc1C(=O)N1CCCc2c(c(=O)n(C)n2C)C1 | 6.95 |
| CNC(=O)[C@@H]1COC[C@H]2CN(C(=O)c3ccc(OC)cc3)C[C@H]21 | 9.48 |
| CS(=O)(=O)N1CCCC12CCCN(S(=O)(=O)c1cccc(F)c1)C2 (centres undefined) | 0.88 |
| CCc1cccc(NC(=O)N2CCn3cnc(COC)c3C2)c1 | 5.35 |
| CNC(=O)CN1CCOCC2(CCCN(Cc3ccoc3)C2)C1 (centres undefined) | 6.65 |
| O=C(NC1CCCC1)C1Cc2nc(-c3ccsc3)sc2N1CC1CC1 (centres undefined) | 16.6 |
| Cc1ccc(CN2C[C@@H](c3ccccc3)[C@@]3(CCNC3=O)C2)o1 | -119 |
| COc1ccccc1C1SCC(=O)Nc2c1c(=O)[nH]n2C1CCCCC1 (centres undefined) | -1.2 |
| CC(C)n1[nH]c(=O)c2c1NC(=O)CC2c1ccc(S(C)(=O)=O)cc1 (centres undefined) | -2.28 |
| Cn1nc(CNC(=O)C2CCCC2)cc1C1CC1 | -0.265 |
| Cc1cc(C(F)(F)F)nn1C(C)C(=O)Nc1ccncc1 (centres undefined) | 3.1 |
| COc1cccc(S(=O)(=O)N2CCOC(C)(C(N)=O)C2)c1 (centres undefined) | 3.08 |
| CO[C@@H]1CC[C@@H](N(C)C(=O)c2cn3cc(C)ccc3n2)[C@H]1O | 0.91 |

| SMILES | cytotoxicity at 10 µM [%] |
| --- | --- |
| CN1CCC(c2cccc(NCc3ccncc3)n2)CC1 | 6.08 |
| O=C1CN(C(=O)C2CN(c3ccccc3)CCO2)CCN1 (centres undefined) | 1.91 |
| Cc1cc(-c2cnc(N3CCOCC3)nc2-c2cccnc2C)on1 | -21.4 |
| CCN1CCCC(c2cc(Nc3cnccn3)nc(C)n2)C1 (centres undefined) | -12.9 |
| Cc1ccc(CC(=O)N(C)CC2(O)CCCN(c3ccccn3)C2)s1 (centres undefined) | -14.1 |
| O=C1Nc2ccccc2CC12CCCN2Cc1cccnc1 (centres undefined) | 7.27 |
| CNC(=O)c1ccc(CN(C)C(=O)Nc2nnc(C(C)C)s2)cc1 | -14 |
| CNC(=O)CNC(=O)Nc1ccc(F)c(Br)c1 | 7.92 |
| Cc1cccc(NC(=O)CNC(=O)c2ccccc2F)c1 | -1.24 |
| O=C1NCCCC1NC(=O)C1(c2cccc(Cl)c2)CCC1 (centres undefined) | -2.09 |
| Cc1cc(NCCC(=O)NC(C)C)nc(-c2ccncc2)n1 | -6.74 |
| O=C(NCc1cnn(-c2ccc(F)cc2F)c1)C1CCCO1 (centres undefined) | 8.69 |
| CN1CCN(CC(NCc2ccc(F)cc2)c2ccccc2)CC1 (centres undefined) | -15.7 |
| Cc1nc(CN2CCN(C(=O)Cc3cccc(Cl)c3)CC2)no1 | -4.76 |
| CCCc1cc(NC2CCc3nc(C)nn3C2)n2ncnc2n1 (centres undefined) | -10.4 |
| O=C(COc1ccc(-c2ccccc2)nc1)NCC1CC1 | 6.8 |
| CCc1cnc(CN(C)C2CCN(CCCS(=O)(=O)NC)C2)o1 (centres undefined) | 7.82 |
| O=C(c1csc(-c2ncccn2)n1)N1CCN2CCCCC2C1 (centres undefined) | 4.55 |
| O=C(c1nc(=O)[nH][nH]1)N1CCCCCC1 | 14.1 |
| Cc1ccc(Cl)cc1S(=O)(=O)NCc1cnc(N(C)C)n1C | 5.17 |
| Cc1noc(C(C)NC(=O)[C@@H](C)NC(=O)OC(C)(C)C)n1 (some centres undefined) | 5.81 |
| CCN(C(=O)Nc1cc(C)on1)C(C)c1cccc(O)c1 (centres undefined) | 2.52 |

| SMILES | cytotoxicity at 10 µM [%] |
| --- | --- |
| CN1CCOC(CNCc2c(Cl)nc3ccccn23)C1 (centres undefined) | -0.0638 |
| CCc1nc(CN2CCN(C(=O)c3csc(C(C)C)n3)CC2)no1 | 11.3 |
| Cc1n[nH]c(C2CN(Cc3csc(C4CCCC4)n3)CCO2)n1 (centres undefined) | 12.9 |
| CC(=O)NC(C)(C)c1noc(C2(C#N)CCCCC2)n1 | 7.57 |
| C=C(C)Cn1ccc2cc(OC)c(F)cc2c1=O | 3.09 |
| CSc1ccc(OC(C)C(=O)Nc2c(C)n[nH]c2C)cc1 (centres undefined) | 6.8 |
| Cc1cc(C2CCCN(C(=O)c3c(C)noc3C)C2)n[nH]1 (centres undefined) | -6.63 |
| CNC(=O)[C@@H]1C[C@H]2CN(Cc3ccc(C)o3)C[C@H]2N1C(C)=O | -103 |
| CCCN1CCC(N2CCN(c3cc(C)nc(C)c3)CC2)CC1 | -11.2 |
| CCN1CCN(C[C@@H]2CN(c3ncccc3F)C[C@@H]2CO)CC1 | -6.45 |
| CCC[C@H]1CN(S(=O)(=O)c2ccccc2)C[C@@H]1N | 1.35 |
| N#Cc1ccc(N2CCC(c3nccn3Cc3cscn3)CC2)nc1 | -7.01 |
| CS(=O)(=O)N1CCC[C@H]1c1ncnn1-c1ccc2c(c1)OCO2 | -12.8 |
| Cc1cc(C)nc(CN(C)C(=O)c2cccc(CCC(C)(C)O)c2)c1 | -3.25 |
| CCC1C=CCN1C(=O)c1cc(COc2ccccc2OC)[nH]n1 (centres undefined) | 2.93 |
| CCC(=O)N1CCN(C(=O)Nc2cccc(C#N)c2)[C@H]2CS(=O)(=O)C[C@H]21 | -46 |
| Cc1oc(-c2ccoc2)nc1CN1CCCCC1CCc1ccccc1 (centres undefined) | -1.48 |
| COc1cccn(CC(=O)N2CCCC3(CCCO3)CC2)c1=O (centres undefined) | 0.955 |
| CCc1c(C)sc(NC(=O)CN2CCOCC2)c1C(=O)OC | 19.3 |
| CC1CCN(S(=O)(=O)c2ccc(C(=O)N3CCSCC3)cc2)CC1 | 9.54 |
| CN(CCCc1cnn(C)c1)C(=O)C1COc2ccccc2C1 (centres undefined) | -5.91 |
| CCc1cc(NCCc2ccc(O)cc2)n2nccc2n1 | -16.3 |

| SMILES | cytotoxicity at 10 µM [%] |
| --- | --- |
| CNc1nc(C2CCCN2C(C)=O)nc2c1CCN(CC1CC1)C2 (centres undefined) | -0.361 |
| COc1ccc(C)cc1CC(=O)NS(=O)(=O)c1ccc(C(N)=O)cc1 | 8 |
| CN(Cc1ccc(F)cc1)C(=O)Nc1cccnc1N1CCCC1 | -4.26 |
| Cn1cnc2c1CCN(Cc1csc(-c3ccc(F)cc3)n1)C2 | -4.78 |
| CC(C)CNC(=O)c1cccc(CN2CCc3c(ncn3C)C2)c1 | -6.98 |
| CN1CCN(c2cc(CNC(=O)c3ccsc3)ccn2)CC1 | -7.27 |
| Cc1cc2n(n1)CC(CNCc1ccc(N3CCOCC3)nc1)CN2 (centres undefined) | -15.3 |
| Cc1cc(NC(=O)NCC(c2ccccc2)N2CCOCC2)n(C)n1 (centres undefined) | -11 |
| CCOc1ccc(C#N)cc1NCC(=O)NC1(C#N)CCCC1 | -30.8 |
| CC(C)c1nc2c(n1C)CCN(CCCOc1ccc(C#N)cc1)C2 | -12.8 |
| Cc1ccc(NC2CCN(C(=O)c3ccc(C#N)cc3)CC2)nn1 | -4.28 |
| Cc1cc(NS(=O)(=O)c2ccc(C(=O)O)cc2F)ccc1F | -1.96 |
| CC(C)c1nc2n(n1)CC(NCc1nnc(C3CC3)o1)CC2 (centres undefined) | -11.6 |
| CCCC(=O)N1CCN(CC(O)COCC)CC1 (centres undefined) | -20.6 |
| COc1cc(C)ccc1OCC(=O)NS(=O)(=O)c1ccc(Br)s1 | -7.72 |
| CC(=O)N(Cc1ncc(C)o1)C1CCN(Cc2sc(C)nc2C)C1 (centres undefined) | -19.8 |
| CCc1nc(C2CCCN(C(=O)CC3CCOCC3)C2)no1 (centres undefined) | -15.3 |
| CCc1nc(CN2CCCN(CC(=O)Nc3cccnc3)CC2)no1 | -17.4 |
| COc1ccc(C(O)CNc2c(C#N)c(=O)n(C)c(=O)n2C)cc1 (centres undefined) | -7.34 |
| COc1ccc(C(C)NC(=O)NCCCn2cncn2)cc1F (centres undefined) | 2.12 |
| COc1ccc(CN(C)Cc2nc3c(cnn3C)c(=O)[nH]2)cc1OC | 0.457 |
| CC(C)(C)OC(=O)N1CCN(C(=O)c2sccc2C2CC2)CC1 | 2.38 |

| SMILES | cytotoxicity at 10 µM [%] |
| --- | --- |
| CCN(CCNC(=O)c1ccccc1Br)C1CC1 | 3.32 |
| O=C(c1ccccn1)N1CCC2(CC1)COC(COCC1CCCC1)C2 (centres undefined) | -1.18 |
| Cn1cc(C(=O)NCc2cn3c(n2)CN(CC2CCCC2)CC3)cn1 | 7.17 |
| CN(Cc1cccnc1)[C@@H]1CN(C(=O)c2ccoc2)[C@@H]2CCCO[C@H]12 | -1.81 |
| CCOCC1CN(Cc2cccnc2OC)Cc2cnn(C)c21 (centres undefined) | -1.6 |
| O=C1CC(c2ccccc2)C2(CCN(Cc3nccs3)CC2)N1 (centres undefined) | 4.67 |
| Cc1ccc(CN2CCC[C@@H]3CN(C(=O)c4ccco4)C[C@@H]32)s1 | -1.05 |
| Cc1cc(C(=O)N2CC[C@@H](N(C)C)[C@@H]2Cc2ccccc2)no1 | -0.567 |
| Cc1ccc(CN2CCC3(CC2)CN(c2cnn(C)c2)C(=O)CO3)o1 | 2.96 |
| COc1ccc(CN2C[C@@H]3CN(Cc4ccncc4)C[C@@H]3C2=O)cc1 | -3.86 |
| CCCS(=O)(=O)N1C[C@@H]2CN(Cc3cccs3)CCO[C@@H]2C1 | -145 |
| Cn1cccc1C(=O)N1CCC2(CCCN2c2ncccn2)CC1 | 6.07 |
| O=C(c1cccnc1)N1CCOC2(COCCN(c3cncnc3)C2)C1 (centres undefined) | 4.53 |
| CCc1ncnc2c1CCN(Cc1nccs1)CC2 | 6.56 |
| CN(C)c1ncc(-c2cc(C(=O)NCCC#N)n(CC3CC3)c2)cn1 | 1.29 |
| CN1C(=O)CCCC12CCCN(Cc1cccs1)C2 (centres undefined) | -0.302 |
| Cc1ccsc1CNC1CCCc2c1cnn2C (centres undefined) | 2.27 |
| O=C1N(CC2CC2)CCC12CCN(c1ncccn1)CC2 | 3.77 |
| O=C(c1n[nH]c2c1CN(C1CCOCC1)CC2)N1CCCC1 | -2.39 |
| CN(C)[C@@H]1CN(Cc2ccco2)C[C@@H]2CCCO[C@@H]21 | 2.75 |
| Cc1ccc(N2CC[C@@H]3CN(Cc4cccc(C)n4)C[C@@H]3C2)nn1 | 6.34 |
